Screening results: PubChem BioAssay, several laboratories
PolyA inhibitor – inhibitors of polyadenylation in S. cerevisiae | S. cerevisiae SKY197-pL101 polyadenylation reporter, beta-gal luminescence; efflux-impaired pdr1/pdr3 knockout yeast; score 100 = 6 SD above DMSO | activity score, % at 12 µM | actives 0.02% (n = 300,000) | AID 1875;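 active = lowest replicate activity score at least 50, where 100 means six control SD above control mean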;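 also: yeast exposed to compound for 9 h at 30 °C; higher score means more reporter readthrough which indicates perturbed polyadenylation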
procasp3 activ – procaspase-3 (human) activation. P42574. activation, % at 8.5 µM. AID 463141. recombinant procaspase-3 D3A, Ac-DEVD-pNA absorbance 405 nm. actives 0.11% (n = 330,000);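 active = activation above the mean of all tested compounds plus 3 SD, cut at about 21% in these data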;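 also: 0% = DMSO alone and 100% = DMSO wells spiked with extra 5 µM PC-3 D3A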
Target sequence (P42574 whole entry D9A/D28A/D175A): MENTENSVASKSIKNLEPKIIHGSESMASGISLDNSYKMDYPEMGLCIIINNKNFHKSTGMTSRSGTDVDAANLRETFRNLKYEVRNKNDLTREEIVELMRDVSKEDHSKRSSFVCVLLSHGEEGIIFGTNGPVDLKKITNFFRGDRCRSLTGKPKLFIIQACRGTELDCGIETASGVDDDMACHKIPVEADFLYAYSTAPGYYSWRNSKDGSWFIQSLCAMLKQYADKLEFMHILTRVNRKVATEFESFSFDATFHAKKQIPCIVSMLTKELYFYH
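Assay system – Procaspase-3 D3A mutant · Benchmarks – DMSO low control, extra-enzyme high control · Technique – 405 nm absorbance of p-nitroaniline, reads at 0 and 120 min · Doses – 8.5 µM nominal · Measure – % activation between DMSO and enzyme-spiked controls · Also added – Ac-DEVD-pNA chromogenic peptide substrate · Schedule – 1 h compound preincubation, 2 h substrate hydrolysis at 25 °C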
Neddylation inh – blocks human cullin neddylation; P61081+Q13564; TR-FRET cullin neddylation, biochemical; calls only at 25 µM; actives 0.58% (n = 360,000); in the data active = inhibition above about 36%
VIM-2 inhibitor – inhibitors of Pseudomonas aeruginosa VIM-2 metallo-beta-lactamase | purified VIM-2, nitrocefin hydrolysis, epi-absorbance fluorescence | inhibition, % at 5.6 µM | actives 0.89% (n = 290,000);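 active = inhibition above the mean of all tested compounds plus 3 SD, cutoff set per screening run, cut at about 7.5% in these data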;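 also: red hydrolysis product quenches plate fluorescence so inhibitors raise well fluorescence; 0% = enzyme with DMSO and 100% = DMSO without enzyme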
proCasp7 act – activates human procaspase-7, counter-screen for procaspase-3 activators; P55210; recombinant procaspase-7, Ac-DEVD-pNA absorbance 405 nm; D23A/D198A/D206A triple mutant, cannot self-cleave; scale: DMSO 0, 5 µM enzyme 100; activation, % at 8.5 µM; actives 0.093% (n = 330,000);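 active = percent activation above the screen-wide mean plus 3 SD, cut at about 25% in these data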
Target sequence (P55210 whole entry D23A/D198A/D206A): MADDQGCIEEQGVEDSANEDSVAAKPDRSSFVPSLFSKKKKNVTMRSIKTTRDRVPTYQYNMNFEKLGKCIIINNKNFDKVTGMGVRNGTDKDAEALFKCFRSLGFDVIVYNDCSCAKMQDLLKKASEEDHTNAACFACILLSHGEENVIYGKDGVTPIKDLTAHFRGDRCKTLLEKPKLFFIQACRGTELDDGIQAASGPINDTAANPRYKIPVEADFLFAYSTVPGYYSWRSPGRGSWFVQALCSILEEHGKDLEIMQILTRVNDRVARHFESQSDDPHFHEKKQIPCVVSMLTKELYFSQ
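Test system: Procaspase-7 triple mutant (PC-7 D3A). Also added: Ac-DEVD-pNA substrate, 400 µM as added. Schedule: 1 h enzyme–compound preincubation and 2 h substrate reaction, both 25 °C. Signal: p-Nitroaniline absorbance at 405 nm, read at 0 and 120 min. Control set: low DMSO alone, high DMSO plus 5 µM PC-7.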
IMP-1 inh – inhibitors of Pseudomonas aeruginosa IMP-1 metallo-beta-lactamase. purified IMP-1, nitrocefin hydrolysis, epi-absorbance fluorescence. inhibition, % at 5.6 µM. actives 0.45% (n = 290,000);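 active = inhibition above the mean plus 3 SD of all compounds in the same screening run, cut at about 4.5% in these data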;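 also: 0% = IMP-1 with DMSO and 100% = DMSO wells lacking enzyme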
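System: Purified IMP-1 | Read-out basis: Percent enzyme inhibition | Controls: IMP-1 with DMSO as 0%, enzyme-free DMSO as 100% | Replicates: One well per compound | Doses: 5.6 µM nominal single concentration | Detection: Epi-absorbance fluorescence, 480 nm excitation, 530 nm emission | Incubation: 25 °C, 15 min preincubation, 25 min reaction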
Neddyl conf – cullin neddylation inhibition, confirmation | TR-FRET cullin neddylation biochemical assay | actives 13% (n = 1,800) | calls only at 25 µM | shares compounds with Neddylation inh; in the data active = inhibition above about 40%;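 also: neddylation substrate is the cullin 1 ring ligase complex with SKP2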
An asterisk follows results filed as active. This is a sample that favours compounds with a hit; in the whole collection about 1.7% have one here.

What do the screens show for `CC(C)N1CCN(C(=O)c2ccc(NC(=O)c3ccc(Br)o3)cc2)CC1`?
procasp3 activ: 3.3; Neddylation inh: inactive; proCasp7 act: -9.1

How did O=C(NNS(=O)(=O)c1ccccc1)c1cc2cc3ccccc3nc2s1 do in these assays?
PolyA inhibitor: 12.9; procasp3 activ: -1.3; Neddylation inh: inactive; VIM-2 inhibitor: 0.7; proCasp7 act: 7.4; IMP-1 inh: -0.7

Results for CCc1c(C)c2ccc(OC(C)C(=O)NC(Cc3c[nH]c4ccc(O)cc34)C(=O)O)c(C)c2oc1=O (stereo unspecified) ?
PolyA inhibitor: 2.8; procasp3 activ: 6.3; Neddylation inh: active; VIM-2 inhibitor: -0.4; proCasp7 act: 7.7; IMP-1 inh: -1.3; Neddyl conf: active

Results for COc1cccc(/C=C/C(=O)OCC(=O)Nc2ccc(Cl)c(S(=O)(=O)N(C)C)c2)c1OC ?
PolyA inhibitor: 5.5; procasp3 activ: -4.2; Neddylation inh: active; VIM-2 inhibitor: -0.5; proCasp7 act: 0.8; IMP-1 inh: -2.7; Neddyl conf: inactive

Results for Cc1cc(=O)oc2c(C)c(OC3CCCCC3=O)ccc12 (stereo unspecified) ?
PolyA inhibitor: 15.0; procasp3 activ: 8.5; Neddylation inh: active; VIM-2 inhibitor: -0.9; proCasp7 act: 0.3; IMP-1 inh: -4.5; Neddyl conf: active

What do the screens show for `O=C(NCc1ccccc1)N(Cc1cc2cc3c(cc2[nH]c1=O)OCCO3)CC1CCCO1` (stereo unspecified)?
PolyA inhibitor: 15.3; Neddylation inh: active; VIM-2 inhibitor: -3.1; IMP-1 inh: -0.2; Neddyl conf: inactive

Results for CCC(=O)Nc1c(-c2ccc(C)cc2)nc2ccc(C)cn12 ?
PolyA inhibitor: 1.7; procasp3 activ: -34.9; Neddylation inh: active; VIM-2 inhibitor: -1.4; proCasp7 act: 10.0; IMP-1 inh: -1.8; Neddyl conf: inactive

How did Cc1ccc2cc3cc(C(=O)NCCN4CCOCC4)oc3nc2c1 do in these assays?
PolyA inhibitor: 2.5; procasp3 activ: 5.1; Neddylation inh: active; VIM-2 inhibitor: -1.5; proCasp7 act: 2.0; IMP-1 inh: -0.9; Neddyl conf: active

How did COC(=O)C[C@@H]1CC[C@@H](NC(C)=O)[C@@H](CO)O1 do in these assays?
Neddylation inh: inactive

What do the screens show for `O=C(CCc1ccccc1)NNC(=O)c1ccccc1Cl`?
PolyA inhibitor: -12.5; procasp3 activ: -3.5; Neddylation inh: inactive; VIM-2 inhibitor: 1.7; proCasp7 act: 0.8; IMP-1 inh: -1.5

Results for O=c1oc2ccccc2cc1-c1cn2cccnc2n1 ?
PolyA inhibitor: 24.1; procasp3 activ: 4.3; Neddylation inh: active; VIM-2 inhibitor: 1.8; proCasp7 act: -3.0; IMP-1 inh: 2.7; Neddyl conf: active

How did CCN(CC)c1ccc2c(O)cc(=O)oc2c1 do in these assays?
PolyA inhibitor: -3.0; procasp3 activ: -4.8; Neddylation inh: active; VIM-2 inhibitor: -2.5; proCasp7 act: -6.0; IMP-1 inh: -1.4; Neddyl conf: inactive

Results for CCc1ccc(Nc2cc(C)nc3nc(C)nn23)cc1 ?
PolyA inhibitor: 8.3; procasp3 activ: 4.9; Neddylation inh: inactive; VIM-2 inhibitor: 7.0; proCasp7 act: 9.8; IMP-1 inh: -4.8

What do the screens show for `Cc1ccccc1C(=O)Nc1c(-c2cccs2)c(=O)c2ccccc2n1C`?
PolyA inhibitor: 7.2; procasp3 activ: -0.9; Neddylation inh: inactive; VIM-2 inhibitor: -2.5; proCasp7 act: 8.7; IMP-1 inh: -2.4

What do the screens show for `Cc1ccc2nc(N3CCN(C)CC3)c(C#N)cc2c1`?
PolyA inhibitor: -3.5; procasp3 activ: -0.1; Neddylation inh: active; VIM-2 inhibitor: -1.4; proCasp7 act: -3.5; IMP-1 inh: -3.5; Neddyl conf: inactive

How did COc1ccc(-c2csc(N3CCN(c4cc5c(cc4Cl)nc(-c4ccncc4)n5CCOCCO)CC3)n2)cc1 do in these assays?
PolyA inhibitor: -0.7; procasp3 activ: -9.2; Neddylation inh: active; VIM-2 inhibitor: 0.0; proCasp7 act: -28.7; IMP-1 inh: -1.6; Neddyl conf: inactive

What do the screens show for `COc1ccc2c(Cl)c(C(=O)NN3CCN(C)CC3)sc2c1`?
PolyA inhibitor: -15.0; procasp3 activ: 2.9; Neddylation inh: inactive; VIM-2 inhibitor: 8.5*; proCasp7 act: 17.0; IMP-1 inh: -0.9

What do the screens show for `N#Cc1nnn(-c2cc(Cl)cc(Cl)c2)c1N`?
PolyA inhibitor: -3.3; procasp3 activ: 1.8; Neddylation inh: inactive; VIM-2 inhibitor: -1.3; proCasp7 act: 0.4; IMP-1 inh: -3.5

What do the screens show for `Cc1nc2cc(F)ccc2n1C1CCN(C(=O)c2ccc(F)cc2F)CC1`?
procasp3 activ: 3.1; Neddylation inh: inactive; VIM-2 inhibitor: -6.6; proCasp7 act: 10.1; IMP-1 inh: -2.8

Results for O=C(O)c1cccc2[nH]c(C(F)(F)F)nc12 ?
PolyA inhibitor: -12.7; procasp3 activ: -3.3; Neddylation inh: inactive; VIM-2 inhibitor: -5.4; proCasp7 act: -1.9; IMP-1 inh: -1.2

What do the screens show for `O=C(Nc1ccc(OC(=O)c2cccs2)cc1)c1ccco1`?
PolyA inhibitor: 3.9; procasp3 activ: -2.5; Neddylation inh: inactive; VIM-2 inhibitor: -3.6; proCasp7 act: 11.1; IMP-1 inh: -4.0

How did N=C1SC(c2ccccc2)C(=O)N1c1ncc(Cc2ccccc2Cl)s1 (stereo unspecified) do in these assays?
PolyA inhibitor: 3.0; procasp3 activ: -9.1; Neddylation inh: inactive; VIM-2 inhibitor: -6.0; proCasp7 act: -14.9; IMP-1 inh: -0.9

Results for Cn1c2ccccc2c2cc(/C=N/NC(=O)c3cc(O)ccc3O)ccc21 ?
PolyA inhibitor: 0.1; procasp3 activ: -4.1; Neddylation inh: active; VIM-2 inhibitor: -4.9; proCasp7 act: -9.4; IMP-1 inh: -3.1

Results for CC(C)C1Cc2ccccc2-c2[nH]c(=S)[nH]c(=O)c21 (stereo unspecified) ?
PolyA inhibitor: -1.3; procasp3 activ: -2.0; Neddylation inh: inactive; proCasp7 act: -8.2

Results for COc1cnc(-c2ccccc2)nc1Oc1cccc(C)c1 ?
PolyA inhibitor: 1.9; procasp3 activ: 4.1; Neddylation inh: inactive; VIM-2 inhibitor: -2.4; proCasp7 act: 10.8; IMP-1 inh: -2.5

How did Cc1cc(C(F)(F)F)c(C#N)c(SCC(=O)Nc2nc3ccccc3s2)n1 do in these assays?
PolyA inhibitor: 17.1; procasp3 activ: -3.1; Neddylation inh: inactive; VIM-2 inhibitor: -1.9; proCasp7 act: -8.0; IMP-1 inh: -2.7

How did CCOc1cc(C(N)=O)cc(OCC)c1OCC do in these assays?
PolyA inhibitor: 15.3; procasp3 activ: 0.4; Neddylation inh: inactive; VIM-2 inhibitor: 0.8; proCasp7 act: 1.9; IMP-1 inh: -2.1
